Assay outcomes: PubChem, Johns Hopkins Ion Channel Center
TRPC6 act = mouse TRPC6 channel activators, primary screen, cell-based, HEK293, membrane potential dye; AID 2550, 2010; actives 0.13% (n = 310,000); HEK293-TRPC6 membrane potential dye fluorescence; stronger effect = higher value; B-score at 10 µM;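 active = B-score of the integrated fluorescence ratio above library mean plus 3 SD, and starting fluorescence ratio within library mean plus 5 SD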;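 note: higher score means more depolarization so channel activation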
Target sequence (Q61143 whole entry, looked up): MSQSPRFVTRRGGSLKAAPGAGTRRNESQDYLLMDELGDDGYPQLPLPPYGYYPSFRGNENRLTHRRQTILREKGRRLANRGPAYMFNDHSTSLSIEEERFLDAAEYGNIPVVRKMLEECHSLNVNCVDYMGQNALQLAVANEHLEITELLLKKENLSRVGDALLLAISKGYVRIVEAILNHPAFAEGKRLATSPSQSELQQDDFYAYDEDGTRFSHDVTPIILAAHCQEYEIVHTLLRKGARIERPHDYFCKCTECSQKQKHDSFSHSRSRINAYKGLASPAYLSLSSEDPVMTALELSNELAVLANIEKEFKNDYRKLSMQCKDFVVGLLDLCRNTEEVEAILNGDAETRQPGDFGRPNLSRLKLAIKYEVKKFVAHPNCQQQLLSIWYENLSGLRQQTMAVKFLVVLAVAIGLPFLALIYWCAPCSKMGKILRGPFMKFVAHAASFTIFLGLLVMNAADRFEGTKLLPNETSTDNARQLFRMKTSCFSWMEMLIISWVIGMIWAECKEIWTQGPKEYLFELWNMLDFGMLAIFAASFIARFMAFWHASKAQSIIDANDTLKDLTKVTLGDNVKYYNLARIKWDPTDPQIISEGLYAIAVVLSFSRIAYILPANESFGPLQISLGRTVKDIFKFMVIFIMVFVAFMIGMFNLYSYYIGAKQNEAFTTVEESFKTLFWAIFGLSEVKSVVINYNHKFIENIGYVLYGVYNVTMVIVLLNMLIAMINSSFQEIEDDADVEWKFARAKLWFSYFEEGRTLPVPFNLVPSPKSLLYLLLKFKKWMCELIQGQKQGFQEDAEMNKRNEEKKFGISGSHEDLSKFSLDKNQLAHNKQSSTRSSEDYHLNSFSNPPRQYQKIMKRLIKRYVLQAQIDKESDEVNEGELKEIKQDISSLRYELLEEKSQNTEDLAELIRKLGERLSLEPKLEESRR
TRPC4 block = inhibitors of mouse TRPC4 channel, primary screen, Fluo4 calcium, HEK293 TRPC4beta/mu-opioid cells; Short transient receptor potential channel 4 (Mus musculus), Q9QUQ5; DAMGO-evoked Fluo4 calcium flux; stronger effect = lower value; B-score at 10 µM; actives 0.39% (n = 300,000); AID 2247, 2010;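 active = B-score over 3 SD under the library average, no early fluorescence shift, positive overall ratio signal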
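Assay system: TRPC4beta/mu-opioid receptor HEK293 cell line; compound dosing: single concentration per test compound; detection: Fluo4 Ca2+ flux fluorescence; evaluation: per-well B score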
TRPC4 potent = positive allosteric modulators of TRPC4, primary screen, cell-based, mouse TRPC4beta, HEK293 mu-opioid, Fluo-4 calcium; actives 0.42% (n = 310,000); DAMGO EC20, Fluo-4 Ca2+ flux; stronger effect = higher value; Short transient receptor potential channel 4 (Mus musculus), Q9QUQ5; AID 2227, 2009; B-score at 10 µM;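 active = B-score of calcium response area above 5 SD of library B-scores, with initial fluorescence ratio within 5 SD of library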
TRPC6 inh = mouse TRPC6 channel inhibitors, primary screen, cell-based, HEK293, membrane potential dye | Short transient receptor potential channel 6 (Mus musculus), Q61143 | ACh-evoked depolarization; stronger effect = lower value | B-score at 10 µM | actives 1.1% (n = 310,000) | AID 2553, 2010;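 active = B-score under library mean minus 3 SD, initial fluorescence not abnormally high, positive integrated signal ratio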;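 note: B-score derived from integrated fluorescence ratio over the kinetic read; more negative B-score means stronger inhibition of depolarization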
TRPC4 act = activators of mouse TRPC4 channel, primary screen, Fluo4 calcium, HEK293 TRPC4beta/mu-opioid cells. Short transient receptor potential channel 4 (Mus musculus), Q9QUQ5. Fluo4 calcium fluorescence; stronger effect = higher value. B-score at 10 µM. actives 0.49% (n = 310,000). AID 2237, 2010;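 active = B-score above 5 SD of library B-scores, and initial fluorescence ratio not above library mean plus 5 SD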;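 note: positive B-score marks a calcium rise read as TRPC4 activation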
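System: HEK293 cells stably co-expressing mouse TRPC4beta and mu-opioid receptor; Schedule: Fluo4 dye loading 45 min at room temperature, 110 s recording; Detection: Fluo4 fluorescence, kinetic; Evaluation: B-scored integrated calcium fluorescence ratio; Controls: buffer (low) and maximal DAMGO (high).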
A number is an active result. An excerpt weighted towards active compounds, which were near 2.3% of everything screened.

`CCN1C(=O)c2ccccc2S(=O)(=O)c2ccc(C(=O)NCCOC)cc21` gave TRPC6 act inactive, TRPC4 block inactive, TRPC4 potent inactive, TRPC6 inh inactive and TRPC4 act inactive.
Screening COc1ccc(NC(=S)NCc2ccco2)c(OC)c1 returned TRPC6 act inactive, TRPC4 block inactive, TRPC4 potent inactive, TRPC6 inh inactive and TRPC4 act inactive.
Screening C/C(=N\NC(=O)CN1CCN(c2ccc(F)cc2)CC1)c1ccco1 returned TRPC6 act inactive, TRPC4 block inactive, TRPC4 potent inactive, TRPC6 inh inactive and TRPC4 act inactive.
Screening CC(C)c1ccc(NC(=O)c2cc([N+](=O)[O-])ccc2N2CCOCC2)cc1 returned TRPC6 act inactive, TRPC4 block inactive, TRPC4 potent inactive, TRPC6 inh inactive and TRPC4 act inactive.
`CCOC(=O)C1(CCOC)CCN(Cc2ccccc2-c2ccco2)CC1` gave TRPC6 act inactive, TRPC4 block inactive, TRPC4 potent inactive, TRPC6 inh inactive and TRPC4 act 123.
CC1CCCCC1NC(=O)c1ccc(S(=O)(=O)N2CCCC2)cc1 (stereo not given) was read as TRPC6 act inactive, TRPC4 block inactive, TRPC4 potent inactive, TRPC6 inh inactive and TRPC4 act inactive.
CCc1cc(=O)oc2c(C)c(OC(C)C(=O)NC3CC(C)(C)NC(C)(C)C3)ccc12 (stereo not given) was read as TRPC6 act inactive, TRPC4 block inactive, TRPC4 potent inactive, TRPC6 inh inactive and TRPC4 act inactive.
CN(C)C(CNC(=S)Nc1ccccc1Cl)c1cccnc1 (stereo not given) was read as TRPC6 act inactive, TRPC4 block inactive, TRPC4 potent inactive, TRPC6 inh inactive and TRPC4 act 104.
For O=c1c(Cl)c(N2CCN(S(=O)(=O)c3ccc(F)cc3)CC2)cnn1-c1cccc(Cl)c1 the results were TRPC6 act inactive, TRPC4 block inactive, TRPC4 potent inactive, TRPC6 inh inactive and TRPC4 act inactive.
For COc1ccccc1/C=C/C=N/N1CCN(Cc2ccccc2)CC1 the results were TRPC6 act inactive, TRPC4 block inactive, TRPC4 potent inactive, TRPC6 inh inactive and TRPC4 act inactive.
Cn1c(=O)c2c(nc(SCc3cccnc3)n2Cc2ccc(F)cc2)n(C)c1=O was read as TRPC6 act inactive, TRPC4 block -5, TRPC4 potent inactive, TRPC6 inh inactive and TRPC4 act inactive.
COc1ccccc1NC(=O)CSc1nnnn1-c1ccc(C(=O)O)cc1 was read as TRPC6 act inactive, TRPC4 block inactive, TRPC4 potent inactive, TRPC6 inh inactive and TRPC4 act inactive.
Screening O=C(COC(=O)COc1ccc(Cl)cc1Cl)Nc1cccnc1Cl returned TRPC6 act inactive, TRPC4 block inactive, TRPC4 potent inactive, TRPC6 inh inactive and TRPC4 act inactive.
`Cc1cc(Br)c(NC(=O)CN(C)CCOc2ccccc2)c(Br)c1` gave TRPC6 act inactive, TRPC4 block -6, TRPC4 potent inactive, TRPC6 inh inactive and TRPC4 act inactive.
`CC(C)COc1ccc(CN=C(N)N=C(N)N)cc1Cl` gave TRPC6 act inactive, TRPC4 block inactive, TRPC4 potent inactive, TRPC6 inh inactive and TRPC4 act 50.
Screening CCOc1cc(N2CCOCC2)c(OCC)cc1NC(=O)CN1CCN(Cc2ccc3c(c2)OCO3)CC1 returned TRPC6 act inactive, TRPC4 block inactive, TRPC4 potent inactive, TRPC6 inh inactive and TRPC4 act inactive.
COc1cc(OC)cc(-n2nnnc2SCC(=O)N2CCCC2)c1 was read as TRPC6 act inactive, TRPC4 block inactive, TRPC4 potent inactive, TRPC6 inh inactive and TRPC4 act inactive.
`Cc1cc(Nc2ccccc2)nc2cc(O)ccc12` gave TRPC6 act inactive, TRPC4 block -7, TRPC4 potent inactive, TRPC6 inh inactive and TRPC4 act inactive.
COc1nc2ccc(C)cc2cc1-c1noc(-c2ccccc2)n1 was read as TRPC6 act inactive, TRPC4 block inactive, TRPC4 potent inactive, TRPC6 inh inactive and TRPC4 act inactive.
